# From ChEMBL document CHEMBL2375288, “Synthesis and pharmacokinetic profile of highly deuterated brecanavir analogs” (Eur J Med Chem, 2013)
# Key:
# Hepatocyte [1] = test: Drug metabolism in rat hepatocytes assessed as formation of -[2H]-6-(5-((N-((2R,3S)-3-(((3R,3aS,6aR)-hexahydrofuro[2,3-b]furan-3-yloxy)carbonylamino)-2-hydroxy-4-(4-((2-methylthiazol-4-yl)methoxy)phenyl)butyl)-N-isobutylsulfamoyl)methyl)-2-methoxyphenoxy)-3,4,5-trihydroxytetrahydro-2H-pyran-2-carboxylic acid at 10 uM after 4 hrs by LC/MS/MS analysis; format: ADME, cell-based
# Hepatocyte [2] = test: Drug metabolism in human hepatocytes assessed as formation of -[2H]-(3R,3aS,6aR)-hexahydrofuro[2,3-b]furan-3-yl (2S,3R)-4-(1-(3,4-dihydroxyphenyl)-N-isobutylmethylsulfonamido)-3-hydroxy-1-(4-((2-methylthiazol-4-yl)methoxy)phenyl)butan-2-ylcarbamate at 10 uM after 4 hrs by LC/MS/MS analysis; format: ADME, cell-based
# Rattus norvegicus [3] = test: Dose-normalized AUC in rat at 0.25 mg/kg, iv; format: ADME, organism-based; design: dose 0.25 mg/kg, route intravenous; details: in vivo
# In short: (§1)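 Intravenous dosing at 0.25 mg/kg in fed rats, given as a solution in DMSO/solutol/mannitol (2.5/10/87.5).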
# [4] = Plasma clearance in rat at 0.25 mg/kg, iv; format: ADME, organism-based; design: dose 0.25 mg/kg, route intravenous; in short: as §1
# [5] = Half life in rat at 0.25 mg/kg, iv; format: ADME, organism-based; design: dose 0.25 mg/kg, route intravenous; details: in vivo; in short: as §1
# Rattus norvegicus [6] = test: Dose-normalized AUC in rat at 0.25 mg/kg, iv co-administered with 4 mg/kg of ritonavir; format: ADME, organism-based; details: in vivo
# In short: (§2)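 Fed rats received 0.25 mg/kg intravenously as a DMSO/solutol/mannitol (2.5/10/87.5) solution, with ritonavir co-administered at 4 mg/kg.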
# [7] = Plasma clearance in rat at 0.25 mg/kg, iv co-administered with 4 mg/kg of ritonavir; format: ADME, organism-based; in short: as §2
# [8] = Half life in rat at 0.25 mg/kg, iv co-administered with 4 mg/kg of ritonavir; format: ADME, organism-based; details: in vivo; in short: as §2
Structure (SMILES),Stability (Hepatocyte [1]),Stability (Hepatocyte [2]),AUC/dose (Rattus norvegicus [3]),clearance [4],half-life [5],AUC/dose (Rattus norvegicus [6]),clearance [7],half-life [8]
[2H]C1([2H])Oc2ccc(S(=O)(=O)N(C[C@@]([2H])(O)[C@H](Cc3ccc(OC([2H])([2H])c4csc(C)n4)cc3)NC(=O)O[C@@]3([2H])CO[C@@]4([2H])OCC[C@H]43)C([2H])([2H])C([2H])(C([2H])([2H])[2H])C([2H])([2H])[2H])cc2O1,Unstable,Unstable,64 ng·h/mL/mg,64 mL/min/kg,12 min,–,–,–
[2H]C1([2H])C[C@@H]2[C@H](O1)OC([2H])([2H])[C@]2([2H])OC(=O)N[C@@H](Cc1ccc(OC([2H])([2H])c2csc(C)n2)cc1)[C@]([2H])(O)CN(C([2H])([2H])C([2H])(C([2H])([2H])[2H])C([2H])([2H])[2H])S(=O)(=O)c1ccc2c(c1)OC([2H])([2H])O2,–,–,59 ng·h/mL/mg,59 mL/min/kg,12 min,–,–,–
Cc1nc(COc2ccc(C[C@H](NC(=O)O[C@H]3CO[C@H]4OCC[C@H]43)[C@H](O)CN(CC(C)C)S(=O)(=O)c3ccc4c(c3)OCO4)cc2)cs1 [BRECANAVIR],–,–,66 ng·h/mL/mg,65 mL/min/kg,12 min,774 ng·h/mL/mg,5.4 mL/min/kg,132 min
